The source made the active and inactive calls. The calls are words filed in the database; no cut-off is given here. Bounds are passed on as bounds.

Assay [1] deals with T1, Orexin receptor type 2 (Homo sapiens) (UniProt O43614).
T1 sequence (whole entry): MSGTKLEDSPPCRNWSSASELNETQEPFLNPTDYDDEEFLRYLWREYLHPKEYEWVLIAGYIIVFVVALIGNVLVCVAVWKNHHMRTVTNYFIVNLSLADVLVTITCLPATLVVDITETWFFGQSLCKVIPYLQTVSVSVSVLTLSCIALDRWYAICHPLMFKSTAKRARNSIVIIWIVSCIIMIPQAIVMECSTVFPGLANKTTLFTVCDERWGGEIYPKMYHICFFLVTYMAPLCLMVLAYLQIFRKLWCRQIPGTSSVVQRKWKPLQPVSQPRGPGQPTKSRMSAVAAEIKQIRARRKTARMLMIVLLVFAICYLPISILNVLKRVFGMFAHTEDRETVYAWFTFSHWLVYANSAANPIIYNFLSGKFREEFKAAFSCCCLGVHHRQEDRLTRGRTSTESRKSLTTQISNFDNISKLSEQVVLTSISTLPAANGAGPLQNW
Nature of the assay: Antagonist activity at human OX2 receptor expressed in CHO-RD-HGA16 cells assessed as inhibition of orexin-A-induced calcium mobilization at 10 uM preincubated for 15 mins followed by orexin-A addition measured every 1.52 secs over 60 secs by calcium 5 dye-based fluorescence assay relative to control. The format is functional, cell-based. The method in brief: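 OX2 stable CHO-RD-HGA16 cells, Calcium 5 dye-loaded, were pre-incubated 15 min at 37°C with compound at 10 μM before orexin A addition. Calcium fluorescence was read every 1.52 s for 60 s and percent inhibition of the orexin A response recorded.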

The species entered for assay [2] is Homo sapiens. Kind of assay: Selectivity for human OX1 receptor over human OX2 receptor.
The target in assay [3] is T1, Orexin receptor type 2 (Homo sapiens). Kind of assay: Agonist activity at human OX2 receptor expressed in CHO-RD-HGA16 cells assessed as induction of calcium mobilization at 10 uM measured every 1.52 secs over 60 secs by calcium 5 dye-based fluorescence assay. The class given is functional, cell-based. The method in brief: (§1)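 Stable CHO-RD-HGA16 lines overexpressing human OX1 or OX2, plated overnight at 25,000 cells/well, 37°C, 5% CO2. Loaded 45 min with Calcium 5 dye in HBSS/20 mM HEPES/2.5 mM probenecid, pH 7.4. Compound tested alone at 10 μM; fluorescence (ex 485/em 525 nm) read every 1.52 s for 60 s.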
On the technique in general: Calcium assays in cells follow changes in intracellular calcium, usually with a dye or a luminescent sensor.

Assay [4] has as its target T2, Orexin/Hypocretin receptor type 1 (Homo sapiens) (UniProt O43613).
T2 sequence (whole entry): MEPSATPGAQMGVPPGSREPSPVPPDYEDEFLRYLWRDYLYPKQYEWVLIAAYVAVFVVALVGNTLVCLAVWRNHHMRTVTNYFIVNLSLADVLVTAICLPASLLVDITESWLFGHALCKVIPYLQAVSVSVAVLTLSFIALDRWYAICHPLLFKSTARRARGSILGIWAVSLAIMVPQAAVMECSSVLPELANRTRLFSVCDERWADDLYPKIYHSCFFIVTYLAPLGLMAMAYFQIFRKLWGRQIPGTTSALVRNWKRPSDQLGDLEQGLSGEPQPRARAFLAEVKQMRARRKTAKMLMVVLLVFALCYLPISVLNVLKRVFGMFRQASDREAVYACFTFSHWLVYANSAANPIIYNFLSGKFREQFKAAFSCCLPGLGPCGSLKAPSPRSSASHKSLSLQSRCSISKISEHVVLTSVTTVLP
Kind of assay: Agonist activity at human OX1 receptor expressed in CHO-RD-HGA16 cells assessed as induction of calcium mobilization at 10 uM measured every 1.52 secs over 60 secs by calcium 5 dye-based fluorescence assay. The format is functional, cell-based. The essentials: as §1

The species entered for assay [5] is Homo sapiens. Kind of assay: Selectivity ratio of Ke(app) for human OX2 receptor to Ke(app) for human OX1 receptor.

Consider `CCOc1ccc2c(c1)C(Cc1ccc(OC)c(OC)c1)N(CC(=O)NCc1ccccc1)CC2` (stereo unspecified), for which the inhibition (commonly how much of the control response was suppressed) in assay [1] is below 50%. In addition, in assay [2], the Ratio Ke was 268. Also, the outcome in assay [3] and in assay [4] was inactive.
With `COc1ccc(CC2c3cc(OC(C)C)ccc3CCN2CC(=O)NCc2ccccc2)cc1OC` (stereo unspecified), in assay [1], the inhibition is below 50%. Further, the Ratio Ke in assay [2] was found to be 201. The result in assay [3] and in assay [4] was inactive.
Consider `CCCOc1ccc2c(c1)C(Cc1ccc(OC)c(OC)c1)N(CC(=O)NCc1ccccc1)CC2` (stereo unspecified), for which the outcome in assay [3] and in assay [4] was inactive. Moreover, the Ratio Ke in assay [5] amounted to 108.

Values taken from ChEMBL document CHEMBL3600355, “The importance of the 6- and 7-positions of tetrahydroisoquinolines as selective antagonists for the orexin 1 receptor” (Bioorg Med Chem, 2015).
